Measurements as given in ChEMBL document CHEMBL1139507, “Application of phosphoramidate pronucleotide technology to abacavir leads to a significant enhancement of antiviral potency” (J Med Chem, 2005).
Several values for one entry are separate records, joined by “and”; a condition that tells them apart may be missing. Identical values can stand only once.

How the values were obtained:
Hepatitis B virus [1] = test: Effective concentration against HBV in Hep G2.2.15 cells; type: functional, organism-based, HepG2 2.2.15
Method in brief: (§1)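 Anti-HBV activity assayed in HepG2 2.2.15 human hepatoma cells, which constitutively produce HBV; EC50 = 50% effective concentration.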

HepG2 [2] = test: Cytostatic concentration required to inhibit Hep G2 cell proliferation; type: functional; conditions: Homo sapiens
[3] = tested on: Human immunodeficiency virus 2; test: Effective concentration against human immunodeficiency virus type 2 in CEM cells; type: functional, organism-based; conditions: Human immunodeficiency virus 2, CCRF-CEM
Method in brief: (§2)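 HIV-1- and HIV-2-induced cytopathicity in CEM cell cultures, scored at day 4 by microscopic examination of virus-induced giant cell formation; EC50 = concentration inhibiting cytopathicity by 50%.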

MT4 = test: Cytostatic concentration required to inhibit MT-4 cell proliferation; type: functional, Homo sapiens
[4] = tested on: Human immunodeficiency virus 1; test: Effective concentration against human immunodeficiency virus type 1 in CEM cells; type: functional, organism-based; conditions: Human immunodeficiency virus 1, CCRF-CEM; method in brief: as §2
[5] = tested on: Human immunodeficiency virus 1; test: Effective concentration against human immunodeficiency virus type 1 in MT-4 cells; type: functional, organism-based, MT4
CCRF-CEM [6] = test: Cytostatic concentration required to inhibit CEM cell proliferation; type: functional; conditions: Homo sapiens
[7] = tested on: Human immunodeficiency virus 2; test: Effective concentration against human immunodeficiency virus type 2 in MT-4 cells; type: functional, organism-based; conditions: Human immunodeficiency virus 2, MT4
[8] = Area under the plasma concentration-time curve in monkey after intravenous dosage; type: ADME; conditions: cercopithecidae
Method in brief: (§3)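 Female cynomolgus monkeys (three, 2.0-3.2 kg) received the succinate salt at 11.5 mg/kg (17.3 µmol/kg), 2.3 mg/mL in 10% DMSO/90% saline, 5 mL/kg, iv on day 1 and orally on day 8 (1-week washout); fasted overnight to ~4 h postdose. Serial plasma to 24 h, acetonitrile deproteination, LC/MS/MS of prodrug, alaninyl-ABC-MP, ABC-MP, ABC, CBV; noncompartmental analysis.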

[9] = Area under the plasma concentration-time curve in monkey after peroral dosage; type: ADME; conditions: cercopithecidae, po; method in brief: as §3
[10] = Apparent half life value in monkey after oral dosage; type: ADME, organism-based; conditions: cercopithecidae, in vivo, read-out: T1/2 app (converted); method in brief: as §3
[11] = Terminal elimination half-life in monkey after intravenous dosage; NA = not applicable; type: ADME, organism-based; conditions: cercopithecidae, in vivo; method in brief: as §3
[12] = Time of maximum concentration was observed in monkey after oral dosage; type: ADME, organism-based; conditions: cercopithecidae, in vivo; method in brief: as §3
CCRF-CEM [13] = test: Intracellular concentration of metabolites (ABCMP) from 6-8 hrs in CEM cells after incubation with the compound (10 uM); type: functional, cell-based; conditions: Homo sapiens
Method in brief: (§4)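 CEM T4 lymphocytes seeded at (2-4) × 10⁵ cells/mL in RPMI-1640 with 10% fetal calf serum, 2 mM L-glutamine, 0.075% NaHCO₃. They were exposed 24 h to 10 µM [³H]abacavir or 1.1 µM ³H-ProTide (5 µCi/5 mL), washed twice in cold medium, and extracted with cold methanol/water 60:40. Metabolites were separated by SAX HPLC, (NH₄)H₂PO₄ pH 5.0 gradient 0.005-0.30 M, with fractions by retention time in min. Results are pmol/10⁹ cells.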

[14] = tested on: Human immunodeficiency virus 2; test: Ratio of CC50 to that of EC50 against human immunodeficiency virus type 2 in CEM cells; type: functional, CCRF-CEM
HepG2 [15] = test: Cytostatic concentration required to inhibit Hep G2.2.15 cell proliferation; type: functional, Homo sapiens
Method in brief: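 Growth inhibition of HepG2 2.2.15 human hepatoma cells (constitutively HBV-producing) measured; CC50 = 50% cytostatic concentration.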

CCRF-CEM [16] = test: Intracellular concentration of metabolites (CBVDP) from 19-21 hrs in CEM cells after incubation with the compound (10 uM); type: functional, cell-based; conditions: Homo sapiens; method in brief: as §4
[17] = tested on: Human immunodeficiency virus 1; test: Effective concentration against human immunodeficiency virus type 1 in PBL cells; type: functional, organism-based; conditions: Human immunodeficiency virus 1, PBL
[18] = tested on: Human immunodeficiency virus 1; test: Ratio of CC50 to that of EC50 against human immunodeficiency virus type 1 in CEM cells; type: functional, CCRF-CEM
CCRF-CEM [19] = test: Intracellular concentration of metabolites (CBVTP) from 35-38 hrs in CEM cells after incubation with the compound (10 uM); type: functional, cell-based; conditions: Homo sapiens; method in brief: as §4
Human alphaherpesvirus 1 [20] = test: Effective concentration against thymidine kinase deficient herpes simplex virus (HSV-1) in B2006 strain; conditions: Human alphaherpesvirus 1, B2006
CCRF-CEM [21] = test: Intracellular concentration of metabolites (CBV-MP) from 11-13 hrs in CEM cells after incubation with the compound (10 uM); type: functional, cell-based; conditions: Homo sapiens; method in brief: as §4
HEL = test: Cytostatic concentration required to inhibit HEL cell proliferation; type: functional; conditions: Homo sapiens
Method in brief: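 HEL cell proliferation measured in presence of compound; CC50 = 50% cytostatic concentration inhibiting HEL cell proliferation by 50%.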

Hepatitis B virus [22] = test: Effective concentration againstHBV in Hep G2.2.15 cells; type: functional, organism-based, HepG2 2.2.15; method in brief: as §1
[23] = tested on: Human immunodeficiency virus 2; test: Effective concentration against human immunodeficiency virus type 2 (ROD) in CEM cells; type: functional, organism-based; conditions: Human immunodeficiency virus 2, CCRF-CEM; method in brief: as §2
Human alphaherpesvirus 1 [24] = test: Effective concentration against thymidine kinase competent herpes simplex virus (HSV-1) in […]; type: functional, organism-based
Method in brief: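 Confluent HEL cell cultures inoculated with 100 CCID50 of HSV-1 (KOS), HSV-2 (G) or HSV-1 TK- (B2006, VMW-1837); after 1 h adsorption, residual virus removed and cells incubated with varying compound concentrations; cytopathicity recorded once complete in virus controls; EC50 = concentration inhibiting HSV-induced cytopathicity by 50%.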

CCRF-CEM [25] = test: Intracellular concentration of metabolites (ABC +CBV) from 2-3 hrs in CEM cells after incubation with the compound (10 uM); type: functional, cell-based; conditions: Homo sapiens; method in brief: as §4
[26] = tested on: Moloney murine sarcoma virus; test: Effective concentration against murine moloney sarcoma virus in C3H/3T3 cells; type: functional, organism-based
Human alphaherpesvirus 1 [27] = test: Effective concentration against thymidine kinase deficient herpes simplex virus (HSV-1) in VMW-1837 strain; conditions: Human alphaherpesvirus 1, VMW-1837
C3H/3T3 = test: Cytostatic concentration required to inhibit C3H/3T3 cell proliferation; type: functional; conditions: Mus musculus
Human alphaherpesvirus 2 = test: Effective concentration against thymidine kinase competent herpes simplex virus (HSV-2) in […]
[28] = Hepatitis B virus, HepG2 2.2.15
[29] = Human immunodeficiency virus 1, MT4

For `CC(C)OC(=O)[C@@H](C)NP(=O)(OC[C@@H]1C=C[C@H](n2cnc3c(NC4CC4)nc(N)nc32)C1)Oc1ccccc1` (some centres not stated), the EC50 (Hepatitis B virus [1]; [28]) was 550 nM, the CC50 (HepG2 [2]) was 17 µM and the EC50 [3] was 50 nM. For the same compound, the CC50 (MT4; Homo sapiens, MT4) was 4.6 µM, the EC50 [4] was 50 nM and the EC50 [5, 29] was 200 nM. The CC50 (CCRF-CEM [6]) was 13 µM and the EC50 [7] was 0.26 µM.
`C[C@@H](NP(=O)(O)OC[C@@H]1C=C[C@H](n2cnc3c(NC4CC4)nc(N)nc32)C1)C(=O)O` showed an EC50 (Hepatitis B virus [1]; [28]) of 5000 nM, a CC50 (HepG2 [2]) of 11 µM and an AUC [8] of 9.2 µM·h. For the same compound, the AUC [9] was 2.6 µM·h, the half-life [10] was 48 min and the CC50 (MT4; Homo sapiens, MT4) was 2.1 µM. For the same compound, the T1/2 [11] was “Not Active”, the EC50 [4] was 1200 nM and the EC50 [5, 29] was 6600 nM. For the same compound, the CC50 (CCRF-CEM [6]) was 8.6 µM, the Tmax [12] was 1.3 h and the EC50 [7] was 3.4 µM.
With `C[C@@H](NP(=O)(OC[C@@H]1C=C[C@H](n2cnc3c(NC4CC4)nc(N)nc32)C1)Oc1ccccc1)C(=O)OC(C)(C)C` (some centres not stated) the EC50 (Hepatitis B virus [1]; [28]) was 5000 nM, the CC50 (HepG2 [2]) was 11 µM and the EC50 [3] was 6000 nM. For the same compound, the CC50 (MT4; Homo sapiens, MT4) was 2.1 µM, the EC50 [4] was 3700 nM and the EC50 [5, 29] was 6600 nM. It also gave a CC50 (CCRF-CEM [6]) of 8.6 µM and an EC50 [7] of 3.4 µM.
Work on `Nc1nc(NC2CC2)c2ncn([C@H]3C=C[C@@H](CO)C3)c2n1` [ABACAVIR] yielded a Concentration (pmol/E109 cells) (CCRF-CEM [13]) of 5.8, an EC50 (Hepatitis B virus [1]; [28]) of 5600 nM and a CC50 (HepG2 [2]) of 110 µM. For the same compound, the SI [14] was 26, the CC50 (HepG2 [15]) was 17 µM and 110 µM and the Concentration (pmol/E109 cells) (CCRF-CEM [16]) was 42. The AUC [8] was 6 µM·h, the EC50 [17] was 200 nM and the EC50 [3] was 3000 nM. It also gave an SI [18] of 41, a Concentration (pmol/E109 cells) (CCRF-CEM [19]) of 82 and an EC50 (Human alphaherpesvirus 1 [20]) of 900 µM. The AUC [9] was 6 µM·h, the half-life [10] was 156 min and the CC50 (MT4) was 192 µM and 89 µM. The Concentration (pmol/E109 cells) (CCRF-CEM [21]) was 108, the CC50 (HEL) was 200 µM and the T1/2 [11] was “Not Active”. The EC50 (Hepatitis B virus [22]; [28]) was 5600 nM, the EC50 [23] was 3000 nM and the EC50 (Human alphaherpesvirus 1 [24]) was 900 µM. It also gave a Concentration (pmol/E109 cells) (CCRF-CEM [25]) of 762, an EC50 [26] of 8.8 µM and an EC50 [4] of 1900 nM. The EC50 ([5]; mt4) was 5900 nM and 2150 nM, the EC50 (Human alphaherpesvirus 1 [27]) was 320 µM and the CC50 (CCRF-CEM [6]) was 78 µM. For the same compound, the Tmax [12] was 3 h, the CC50 (C3H/3T3) was > 20 µM and the EC50 (Human alphaherpesvirus 2) was 900 µM. It also gave an EC50 [7] of 7.3 µM.
With `COC(=O)[C@@H](C)NP(=O)(OC[C@@H]1C=C[C@H](n2cnc3c(NC4CC4)nc(N)nc32)C1)Oc1ccccc1` (stereo in doubt; 3a,b) the EC50 (Hepatitis B virus [1]; hepg2 2.2.15) was 550 nM, the CC50 (HepG2 [2]) was 17 µM and the CC50 (HepG2 [15]) was 17 µM. The EC50 [3] was 50 nM, the CC50 (MT4) was 4.3 µM and 4.6 µM and the EC50 (Hepatitis B virus [22]; [28]) was 550 nM. For the same compound, the EC50 [4] was 50 nM, the EC50 ([5]; mt4) was 200 nM and 37 nM and the CC50 (CCRF-CEM [6]) was 13 µM. For the same compound, the EC50 [7] was 0.26 µM.
`COC(=O)[C@@H](C)NP(=O)(OC[C@@H]1C=C[C@H](n2cnc3c(NC4CC4)nc(N)nc32)C1)Oc1ccccc1` (stereo in doubt; 3a) gave a CC50 (HepG2 [15]) of 10 µM, a CC50 (MT4) of 1 µM and an EC50 (Hepatitis B virus [22]; hepg2 2.2.15) of 400 nM. The EC50 ([5]; mt4) was 27 nM.
In the case of `CCOC(=O)[C@@H](C)NP(=O)(OC[C@@H]1C=C[C@H](n2cnc3c(NC4CC4)nc(N)nc32)C1)Oc1ccccc1` (stereo in doubt; 6b), the EC50 (Hepatitis B virus [1]; hepg2 2.2.15) is reported as 270 nM, the CC50 (HepG2 [15]) is reported as 35 µM and the CC50 (MT4) is reported as 5 µM. It also gave an EC50 ([5]; mt4) of 140 nM.
For `COC(=O)[C@@H](C)NP(=O)(OC[C@@H]1C=C[C@H](n2cnc3c(O)nc(N)nc32)C1)Oc1ccccc1` (some centres not stated), the SI [14] was 26, the CC50 (HepG2 [15]; Homo sapiens, HepG2) was 200 µM and the EC50 [17] was 200 nM. For the same compound, the SI [18] was 41, the EC50 (Human alphaherpesvirus 1 [20]) was > 800 µM and the CC50 (HEL) was 160 µM. For the same compound, the EC50 (Hepatitis B virus [22]; [28]) was 510 nM, the EC50 [23] was 3000 nM and the EC50 (Human alphaherpesvirus 1 [24]) was 480 µM. For the same compound, the EC50 [26] was 8.8 µM, the EC50 [4] was 1300 nM and the EC50 (Human alphaherpesvirus 1 [27]) was 480 µM. For the same compound, the CC50 (CCRF-CEM [6]) was 78 µM, the CC50 (C3H/3T3) was > 20 µM and the EC50 (Human alphaherpesvirus 2) was 480 µM.
